Measured values taken from ChEMBL document CHEMBL3994637, “Broad spectrum anti-infective properties of benzisothiazolones and the parallels in their anti-bacterial and anti-fungal effects” (Bioorg Med Chem Lett, 2017).
≈ marks a conversion by molar mass, not a printed value.

What was measured:
[1] = test system: Aspergillus fumigatus; assay: Anti-fungal activity against Aspergillus fumigatus after 48 hrs by broth microdilution method; assay type: functional
[2] = test system: Candida albicans; assay: Anti-fungal activity against Candida albicans after 48 hrs by broth microdilution method; assay type: functional
[3] = test system: Klebsiella pneumoniae; assay: Antibacterial activity against Klebsiella pneumoniae ATCC 27736 by broth microdilution method; assay type: functional
Method in brief: (§1)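 Bacteria were tested by the NCCLS method in Mueller Hinton broth, with gentamicin and norfloxacin as reference drugs.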

[4] = test system: Cryptococcus neoformans; assay: Anti-fungal activity against Cryptococcus neoformans after 48 hrs by broth microdilution method; assay type: functional
[5] = test system: Escherichia coli; assay: Antibacterial activity against Escherichia coli ATCC 9637 by broth microdilution method; assay type: functional; settings: W; method in brief: as §1
[6] = test system: Candida parapsilosis; assay: Anti-fungal activity against Candida parapsilosis ATCC 22019 after 48 hrs by broth microdilution method; assay type: functional; settings: Lodderomyces parapsilosis, ATCC 22019, 48 h
[7] = test system: Pseudomonas aeruginosa; assay: Antibacterial activity against Pseudomonas aeruginosa ATCC BAA-427 by broth microdilution method; assay type: functional; method in brief: as §1
[8] = test system: Sporothrix schenckii; assay: Anti-fungal activity against Sporothrix schenckii after 48 hrs by broth microdilution method; assay type: functional
[9] = test system: Trichophyton mentagrophytes; assay: Anti-fungal activity against Trichophyton mentagrophytes after 48 hrs by broth microdilution method; assay type: functional
[10] = test system: Plasmodium falciparum; assay: Antimalarial activity against chloroquine-sensitive Plasmodium falciparum 3D7 after 72 hrs by SYBR Green-1 staining based fluorescence assay; assay type: functional; settings: 3D7, 72 h
[11] = test system: Staphylococcus aureus; assay: Antibacterial activity against Staphylococcus aureus ATCC 29213 by broth microdilution method; assay type: functional
[12] = test system: Staphylococcus aureus; assay: Antibacterial activity against Staphylococcus aureus ATCC 25923 by broth microdilution method; assay type: functional
[13] = test system: Staphylococcus aureus; assay: Antibacterial activity against gentamicin-resistant Staphylococcus aureus ATCC 33592 by broth microdilution method; assay type: functional
[14] = test system: Staphylococcus aureus; assay: Antibacterial activity against methicillin-resistant Staphylococcus aureus ATCC 700699 by broth microdilution method; assay type: functional; settings: Mu50
[15] = Cytotoxicity against monkey Vero C1008 cells after 72 hrs by MTT assay; assay type: cell-based; settings: chlorocebus sabaeus
[16] = Selectivity index, ratio of CC50 for monkey Vero C1008 cells to IC50 for chloroquine-sensitive Plasmodium falciparum 3D7; assay type: toxicity; settings: read-out: Ratio CC50/IC50

## O=c1c2ccccc2sn1-c1cccc(Cl)c1
[1]
  MIC: 25 µg/mL (≈ 95.5 µM)
[2]
  MIC: 25 µg/mL (≈ 95.5 µM)
[3]
  MIC: > 50 µg/mL
[4]
  MIC: 12.5 µg/mL (≈ 47.8 µM)
[5]
  MIC: > 50 µg/mL
[6]
  MIC: 25 µg/mL (≈ 95.5 µM)
[7]
  MIC: > 50 µg/mL
[8]
  MIC: 12.5 µg/mL (≈ 47.8 µM)
[9]
  MIC: 12.5 µg/mL (≈ 47.8 µM)
[10]
  IC50: > 2 µM
[11]
  MIC: 6.25 µg/mL (≈ 23.9 µM)
[12]
  MIC: 6.25 µg/mL (≈ 23.9 µM)
[13]
  MIC: 6.25 µg/mL (≈ 23.9 µM)
[14]
  MIC: 3.12 µg/mL (≈ 11.9 µM)

## O=c1c2ccccc2sn1-c1cccc(C(F)(F)F)c1
[1]
  MIC: 25 µg/mL (≈ 84.7 µM)
[2]
  MIC: 25 µg/mL (≈ 84.7 µM)
[3]
  MIC: > 50 µg/mL
[4]
  MIC: 12.5 µg/mL (≈ 42.3 µM)
[5]
  MIC: > 50 µg/mL
[6]
  MIC: 25 µg/mL (≈ 84.7 µM)
[7]
  MIC: > 50 µg/mL
[8]
  MIC: 12.5 µg/mL (≈ 42.3 µM)
[9]
  MIC: 12.5 µg/mL (≈ 42.3 µM)
[10]
  IC50: > 2 µM
[11]
  MIC: 6.25 µg/mL (≈ 21.2 µM)
[12]
  MIC: 6.25 µg/mL (≈ 21.2 µM)
[13]
  MIC: 6.25 µg/mL (≈ 21.2 µM)
[14]
  MIC: 6.25 µg/mL (≈ 21.2 µM)

## Cc1ccc(-n2sc3ccccc3c2=O)cc1
[1]
  IC50: 4.1 µg/mL (≈ 17 µM)
  MIC: 13.3 µg/mL (≈ 55.1 µM)
[2]
  IC50: 1.3 µg/mL (≈ 5.39 µM)
  MIC: 2.4 µg/mL (≈ 9.95 µM)
[3]
  IC50: > 50 µg/mL
  MIC: > 50 µg/mL
[4]
  IC50: 1.2 µg/mL (≈ 4.97 µM)
  MIC: 1.5 µg/mL (≈ 6.22 µM)
[5]
  IC50: > 50 µg/mL
  MIC: > 50 µg/mL
[6]
  IC50: 0.4 µg/mL (≈ 1.66 µM)
  MIC: 0.6 µg/mL (≈ 2.49 µM)
[7]
  IC50: > 50 µg/mL
  MIC: > 50 µg/mL
[8]
  IC50: 0.9 µg/mL (≈ 3.73 µM)
  MIC: 1 µg/mL (≈ 4.14 µM)
[9]
  MIC: 1.7 µg/mL (≈ 7.04 µM)
[10]
  IC50: 1.66 µM
[11]
  IC50: 0.6 µg/mL (≈ 2.49 µM)
  MIC: 1 µg/mL (≈ 4.14 µM)
[15]
  CC50 at 72 h: 19.9 µM
[12]
  IC50: 0.6 µg/mL (≈ 2.49 µM)
  MIC: 1.07 µg/mL (≈ 4.43 µM)
[14]
  MIC: 0.75 µg/mL (≈ 3.11 µM)
[16]
  selectivity ratio: 12

## Nc1ccccc1-n1sc2ccccc2c1=O
[1]
  MIC: 12.5 µg/mL (≈ 51.6 µM)
[2]
  IC50: 2.6 µg/mL (≈ 10.7 µM)
  MIC: 4.3 µg/mL (≈ 17.7 µM)
[3]
  IC50: > 50 µg/mL
  MIC: > 50 µg/mL
[4]
  IC50: 1.9 µg/mL (≈ 7.84 µM)
  MIC: 2.3 µg/mL (≈ 9.49 µM)
[5]
  IC50: > 50 µg/mL
  MIC: > 50 µg/mL
[6]
  IC50: > 50 µg/mL
  MIC: > 50 µg/mL
[7]
  IC50: > 50 µg/mL
  MIC: > 50 µg/mL
[8]
  IC50: 5.7 µg/mL (≈ 23.5 µM)
  MIC: 11.7 µg/mL (≈ 48.3 µM)
[9]
  MIC: 3.3 µg/mL (≈ 13.6 µM)
[10]
  IC50: > 2 µM
[11]
  IC50: > 50 µg/mL
  MIC: > 50 µg/mL
[12]
  IC50: > 50 µg/mL
  MIC: > 50 µg/mL
[14]
  IC50: > 50 µg/mL
  MIC: > 50 µg/mL

## COc1ccc(-n2sc3ccccc3c2=O)cc1
[1]
  IC50: 6.9 µg/mL (≈ 26.8 µM)
  MIC: 11 µg/mL (≈ 42.7 µM)
[2]
  IC50: 2.4 µg/mL (≈ 9.33 µM)
  MIC: 3.5 µg/mL (≈ 13.6 µM)
[3]
  IC50: > 50 µg/mL
  MIC: > 50 µg/mL
[4]
  IC50: 0.9 µg/mL (≈ 3.5 µM)
  MIC: 1.1 µg/mL (≈ 4.27 µM)
[5]
  IC50: > 50 µg/mL
  MIC: > 50 µg/mL
[6]
  IC50: 0.6 µg/mL (≈ 2.33 µM)
  MIC: 0.7 µg/mL (≈ 2.72 µM)
[7]
  IC50: > 50 µg/mL
  MIC: > 50 µg/mL
[8]
  IC50: 0.4 µg/mL (≈ 1.55 µM)
  MIC: 0.8 µg/mL (≈ 3.11 µM)
[9]
  IC50: > 50 µg/mL
  MIC: > 50 µg/mL
[10]
  IC50: > 2 µM
[11]
  IC50: 1.2 µg/mL (≈ 4.66 µM)
  MIC: 1.9 µg/mL (≈ 7.38 µM)
[15]
  CC50 at 72 h: 32.6 µM
[12]
  IC50: 1.5 µg/mL (≈ 5.83 µM)
  MIC: 1.6 µg/mL (≈ 6.22 µM)
[14]
  MIC: 0.73 µg/mL (≈ 2.84 µM)

## COc1ccccc1-n1sc2ccccc2c1=O
[1]
  IC50: > 50 µg/mL
  MIC: > 50 µg/mL
[2]
  IC50: 2.9 µg/mL (≈ 11.3 µM)
  MIC: 7.2 µg/mL (≈ 28 µM)
[3]
  IC50: > 50 µg/mL
  MIC: > 50 µg/mL
[4]
  IC50: 0.9 µg/mL (≈ 3.5 µM)
  MIC: 3.8 µg/mL (≈ 14.8 µM)
[5]
  IC50: > 50 µg/mL
  MIC: > 50 µg/mL
[6]
  IC50: 0.7 µg/mL (≈ 2.72 µM)
  MIC: 3.2 µg/mL (≈ 12.4 µM)
[7]
  IC50: > 50 µg/mL
  MIC: > 50 µg/mL
[8]
  IC50: 0.6 µg/mL (≈ 2.33 µM)
  MIC: 4 µg/mL (≈ 15.5 µM)
[9]
  IC50: 0.7 µg/mL (≈ 2.72 µM)
  MIC: 2.6 µg/mL (≈ 10.1 µM)
[10]
  IC50: > 2 µM
[11]
  IC50: 1.6 µg/mL (≈ 6.22 µM)
  MIC: 2.4 µg/mL (≈ 9.33 µM)
[15]
  CC50 at 72 h: 24.5 µM
[12]
  IC50: 1 µg/mL (≈ 3.89 µM)
  MIC: 2 µg/mL (≈ 7.77 µM)
[14]
  MIC: 1.07 µg/mL (≈ 4.16 µM)

## COC(=O)[C@@H](NC(=O)[C@H](C(C)C)n1sc2ccccc2c1=O)C(C)C
[1]
  IC50: > 50 µg/mL
  MIC: > 50 µg/mL
[2]
  IC50: > 50 µg/mL
  MIC: > 50 µg/mL
[3]
  IC50: > 50 µg/mL
  MIC: > 50 µg/mL
[4]
  IC50: > 50 µg/mL
  MIC: > 50 µg/mL
[5]
  IC50: > 50 µg/mL
  MIC: > 50 µg/mL
[6]
  IC50: > 50 µg/mL
  MIC: > 50 µg/mL
[7]
  IC50: > 50 µg/mL
  MIC: > 50 µg/mL
[8]
  IC50: > 50 µg/mL
  MIC: > 50 µg/mL
[9]
  IC50: > 50 µg/mL
  MIC: > 50 µg/mL
[10]
  IC50: > 2 µM
[11]
  IC50: > 50 µg/mL
  MIC: > 50 µg/mL
[12]
  IC50: > 50 µg/mL
  MIC: > 50 µg/mL
[14]
  IC50: > 50 µg/mL
  MIC: > 50 µg/mL

## CC(C)Cn1sc2ccccc2c1=O
[1]
  IC50: 1.3 µg/mL (≈ 6.27 µM)
  MIC: 2.6 µg/mL (≈ 12.5 µM)
[2]
  MIC: 0.6 µg/mL (≈ 2.89 µM)
[3]
  IC50: > 50 µg/mL
  MIC: > 50 µg/mL
[4]
  MIC: 0.4 µg/mL (≈ 1.93 µM)
[5]
  IC50: > 50 µg/mL
  MIC: > 50 µg/mL
[6]
  IC50: 1 µg/mL (≈ 4.82 µM)
  MIC: 1.1 µg/mL (≈ 5.31 µM)
[7]
  IC50: > 50 µg/mL
  MIC: > 50 µg/mL
[8]
  MIC: 1.4 µg/mL (≈ 6.75 µM)
[9]
  IC50: > 50 µg/mL
  MIC: > 50 µg/mL
[10]
  IC50: > 2 µM
[11]
  IC50: 6.3 µg/mL (≈ 30.4 µM)
  MIC: 9.8 µg/mL (≈ 47.3 µM)
[12]
  IC50: 10.6 µg/mL (≈ 51.1 µM)
  MIC: 15.4 µg/mL (≈ 74.3 µM)
[14]
  IC50: 4.7 µg/mL (≈ 22.7 µM)
  MIC: 5.2 µg/mL (≈ 25.1 µM)

## COC(=O)[C@H](c1ccccc1)n1sc2ccccc2c1=O
[1]
  IC50: > 50 µg/mL
  MIC: > 50 µg/mL
[2]
  IC50: > 50 µg/mL
  MIC: > 50 µg/mL
[3]
  IC50: > 50 µg/mL
  MIC: > 50 µg/mL
[4]
  IC50: > 50 µg/mL
  MIC: > 50 µg/mL
[5]
  IC50: > 50 µg/mL
  MIC: > 50 µg/mL
[6]
  IC50: > 50 µg/mL
  MIC: > 50 µg/mL
[7]
  IC50: > 50 µg/mL
  MIC: > 50 µg/mL
[8]
  IC50: > 50 µg/mL
  MIC: > 50 µg/mL
[9]
  IC50: > 50 µg/mL
  MIC: > 50 µg/mL
[10]
  IC50: > 2 µM
[11]
  IC50: 13.5 µg/mL (≈ 45.1 µM)
  MIC: 18.7 µg/mL (≈ 62.5 µM)
[12]
  IC50: 1.1 µg/mL (≈ 3.67 µM)
  MIC: 1.5 µg/mL (≈ 5.01 µM)
[14]
  IC50: 2.6 µg/mL (≈ 8.69 µM)
  MIC: 4.2 µg/mL (≈ 14 µM)
